Assay results reported in article PMC7113852 (Antiviral Research, 2018).
Where two headings read alike, the source gives them in different places.

Experiments:
[1] = test system: RVFV (rRVFVΔNSs::Katushka); assay: microbe, parasite or virus in culture; assay type: cell-based, Rift Valley fever virus; conditions: for EC50: Rift Valley fever virus, A549, read-out: EC50 other
[2] = in vitro; conditions: human
[3] = test system: ZIKV FB-GWUH-2016 strain; assay: Viability and death of ZIKV-infected RPE cells; assay type: cell-based, Zika virus; conditions: for SI (minimal selectivity index, CC50/EC50): ZIKV, RPE cells; for EC50: Zika virus, RPE
[4] = test system: ZIKV FB-GWUH-2016 strain; assay: ZIKV titer from compound-treated RPE cells, plaque assay on Vero-E6 cells; assay type: cell-based, Zika virus; conditions: for antiviral activity in repeat experiments: repeated CTG, CTxG and virus titration; for EC50: Zika virus, read-out: EC50 other
Summary of the method: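 Medium for ZIKV infection: DMEM-F12 with 2% FBS, 2 mM L-glutamine, 0.25% sodium bicarbonate and 50 U/ml PenStrep, applied after 24 h growth of ~4 × 10^4 RPE cells/well. Test compound added in seven three-fold dilutions from 30 μM; infection at MOI 1. Media harvested at cytopathic effect (typically 24–72 hpi), serially diluted in PBS, plaque-titrated on Vero-E6 (PFU/ml). EC50 from variable-slope non-linear regression or Hill fit.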

[5] = in vitro; conditions: human; remark: listed apart in the source
[6] = test system: CHIKV-2SG-NanoLuc; assay: microbe, parasite or virus in culture; assay type: cell-based, Chikungunya virus; conditions: for SI (minimal selectivity index, CC50/EC50): CHIKV, RPE cells; for EC50: Chikungunya virus, RPE
[7] = test system: CHIKV-2SG-NanoLuc; assay: microbe, parasite or virus in culture; assay type: cell-based, Chikungunya virus; conditions: for EC50: Chikungunya virus, RPE, read-out: EC50 other
[8] = test system: EV1; assay: microbe, parasite or virus in culture; assay type: cell-based, Echovirus 1; conditions: for EC50: read-out: EC50 other
[9] = test system: RPE cells
[10] = test system: EV1; assay: microbe, parasite or virus in culture; assay type: cell-based, Echovirus 1
[11] = test system: HIV-1; assay: HIV-1 infection of TZM-bl cells, firefly luciferase under HIV-1 LTR promoter; assay type: cell-based, Human immunodeficiency virus 1; conditions: for SI (minimal selectivity index, CC50/EC50) / primary screen hit against HIV-1 / validation of anti-HIV-1 hit: HIV-1, TZM-bl cells; for validation of anti-HIV-1 hit: validation experiment; for EC50: Human immunodeficiency virus 1, TZM-bl, read-out: EC50 other
[12] = in vitro; conditions: human; remark: listed apart in the source
[13] = test system: RRV-2SG-NanoLuc; assay: microbe, parasite or virus in culture; assay type: cell-based, Ross River virus
[14] = test system: RRV-2SG-NanoLuc; assay: microbe, parasite or virus in culture; assay type: cell-based, Ross River virus; remark: listed apart in the source
[15] = Enterovirus B, RPE, read-out: EC50 CTxG

Structure (SMILES): Nc1ncn([C@@H]2O[C@H](CO)[C@@H](O)[C@H]2O)c(=O)n1 [Azacitidine]
- SI (minimal selectivity index, CC50/EC50) [1]: >9
- screen hit against RVFV [1]: identified
- EC50 [1]: 11.4 µM
- CC50 [2]: > 100 µM

Structure (SMILES): Nc1ncnc2c([C@@H]3N[C@H](CO)[C@@H](O)[C@H]3O)c[nH]c12 [BCX4430]
- SI (minimal selectivity index, CC50/EC50) [3]: >2
- EC50 ([3]; read-out: EC50 CTG): 18.5 µM
- EC50 ([3]; read-out: EC50 CTxG): 2.96 µM
- antiviral activity in repeat experiments ([4]; ZIKV, RPE cells): confirmed antiviral activity
- EC50 [4]: 13.1 µM
- CC50 ([5]; CC50 CTG): > 30 µM
- CC50 ([5]; CC50 CTxG): > 30 µM

Structure (SMILES): CCN(CC)CCCC(C)Nc1ccnc2cc(Cl)ccc12 (stereo not drawn) [Chloroquine]
- SI (minimal selectivity index, CC50/EC50) [3]: >4
- EC50 ([3]; read-out: EC50 CTG): 7.25 µM
- SI (minimal selectivity index, CC50/EC50) [6]: >2
- EC50 ([6]; read-out: EC50 CTG): 12.8 µM
- EC50 ([6]; read-out: EC50 CTxG): 9.15 µM
- antiviral activity in repeat experiments ([4]; ZIKV, RPE cells): confirmed antiviral activity
- CC50 ([5]; CC50 CTG): > 30 µM
- CC50 ([5]; CC50 CTxG): > 30 µM
- antiviral activity in repeat experiments [7]: confirmed antiviral activity
- EC50 [7]: 16.8 µM

Structure (SMILES): CN[C@H]1C(=O)N[C@@H]2Cc3ccc(cc3)Oc3cc4cc(c3O[C@@H]3O[C@H](C(=O)O)[C@@H](O)[C@H](O)[C@H]3NC(=O)CCCCCCCCC(C)C)Oc3ccc(cc3Cl)[C@@H](O)[C@@H]3NC(=O)[C@H](NC(=O)[C@@H]4NC(=O)[C@@H](NC2=O)c2cc(cc(O)c2Cl)Oc2cc1ccc2O)c1ccc(O)c(c1)-c1c(O[C@H]2O[C@H](CO)[C@@H](O)[C@H](O)[C@@H]2O)cc(O)cc1[C@@H](C(=O)NCCCN(C)C)NC3=O [Dalbavancin]
- antiviral activity in repeat experiments [8]: confirmed antiviral activity
- production of infectious virus particles [8]: lowered production of infectious virus particles
- EC50 [8]: 9.72 µM
- CC50 [9]: > 30 µM
- cytotoxicity [9]: without detectable cytotoxicity
- EC50 ([10]; read-out: EC50 CTG): 3.23 µM
- EC50 ([10]; read-out: EC50 CTxG): 18.7 µM

Structure (SMILES): CCCCOc1cc(C(=O)NCCN(CC)CC)c2ccccc2n1 [Dibucaine]
- antiviral activity in repeat experiments [8]: confirmed antiviral activity
- EC50 ([8]; Enterovirus B): 0.96 µM
- CC50 ([5]; CC50 CTG): > 30 µM
- CC50 ([5]; CC50 CTxG): > 30 µM
- SI (minimal selectivity index, CC50/EC50) [10]: >15
- EC50 [10, 15]: 2.05 µM

Structure (SMILES): O=C1[C@H](CC[C@H](O)c2ccc(F)cc2)[C@@H](c2ccc(O)cc2)N1c1ccc(F)cc1 [Ezetimibe]
- screen hit against RVFV [1]: identified
- SI (minimal selectivity index, CC50/EC50) [3]: >333
- EC50 ([3]; read-out: EC50 CTxG): 0.09 µM
- SI (minimal selectivity index, CC50/EC50) [11]: >2
- primary screen hit against HIV-1 [11]: anti-HIV-1 agents
- validation of anti-HIV-1 hit [11]: confirmed
- EC50 [11]: 13.2 µM
- production of infectious virus particles ([4]; ZIKV, RPE cells): lowered production of infectious virus particles
- antiviral activity in repeat experiments ([4]; ZIKV, RPE cells): confirmed antiviral activity
- CC50 [12]: > 30 µM
- CC50 ([5]; CC50 CTG): > 30 µM
- CC50 ([5]; CC50 CTxG): > 30 µM
- cytotoxicity [9]: without detectable cytotoxicity

Structure (SMILES): CNCCC(Oc1ccc(C(F)(F)F)cc1)c1ccccc1 (stereo not drawn) [Fluoxatine]
- CC50 ([5]; CC50 CTG): 4.02 µM
- CC50 ([5]; CC50 CTxG): 7.33 µM

Structure (SMILES): CCN(CCO)CCCC(C)Nc1ccnc2cc(Cl)ccc12 (stereo not drawn) [Hydroxychloroquine]
- SI (minimal selectivity index, CC50/EC50) [3]: >1
- EC50 ([3]; read-out: EC50 CTG): 23 µM
- EC50 ([3]; read-out: EC50 CTxG): 0.06 µM
- antiviral activity in repeat experiments ([4]; ZIKV, RPE cells): confirmed antiviral activity
- CC50 ([5]; CC50 CTG): > 30 µM
- CC50 ([5]; CC50 CTxG): > 30 µM

Structure (SMILES): Cc1cccc(C)c1OCC(=O)N[C@@H](Cc1ccccc1)[C@@H](O)C[C@H](Cc1ccccc1)NC(=O)[C@H](C(C)C)N1CCCNC1=O [Lopinavir]
- SI (minimal selectivity index, CC50/EC50) [3]: >1
- EC50 ([3]; read-out: EC50 CTG): 12 µM
- antiviral activity in repeat experiments ([4]; ZIKV, RPE cells): confirmed antiviral activity
- EC50 [4]: 24.1 µM
- CC50 ([5]; CC50 CTG): > 30 µM
- CC50 ([5]; CC50 CTxG): > 30 µM

Structure (SMILES): CN(C)c1ccc(O)c2c1C[C@H]1C[C@H]3[C@H](N(C)C)C(O)=C(C(N)=O)C(=O)[C@@]3(O)C(O)=C1C2=O [Minocycline]
- SI (minimal selectivity index, CC50/EC50) [1]: >11
- screen hit against RVFV [1]: identified
- EC50 [1]: 9.52 µM
- primary screen hit against HIV-1 [11]: anti-HIV-1 agents
- validation of anti-HIV-1 hit [11]: confirmed
- EC50 [11]: 6.84 µM

Structure (SMILES): COc1c(C)c2c(c(O)c1C/C=C(\C)CCC(=O)O)C(=O)OC2 [Mycophenolic acid]
- SI (minimal selectivity index, CC50/EC50) [13]: >9
- EC50 ([13]; Ross River virus, RPE, read-out: EC50 CTG): 3.19 µM
- antiviral activity in repeat experiments [14]: confirmed antiviral activity
- EC50 ([14]; Ross River virus, RPE, read-out: EC50 other): 0.86 µM
- SI (minimal selectivity index, CC50/EC50) [6]: >333
- EC50 ([6]; read-out: EC50 CTxG): 0.08 µM
- CC50 ([5]; CC50 CTG): > 30 µM
- CC50 ([5]; CC50 CTxG): > 30 µM
- antiviral activity in repeat experiments [7]: confirmed antiviral activity
- EC50 [7]: 0.09 µM

Structure (SMILES): CN[C@H](CC(C)C)C(=O)N[C@H]1C(=O)N[C@@H](CC(N)=O)C(=O)N[C@H]2C(=O)N[C@H]3C(=O)N[C@H](C(=O)N[C@H](C(=O)O)c4cc(O)cc(O)c4-c4cc3ccc4O)[C@H](O[C@H]3C[C@](C)(N)[C@@H](O)[C@H](C)O3)c3ccc(c(Cl)c3)Oc3cc2cc(c3O[C@@H]2O[C@H](CO)[C@@H](O)[C@H](O)[C@H]2O[C@H]2C[C@](C)(NCc3ccc(-c4ccc(Cl)cc4)cc3)[C@@H](O)[C@H](C)O2)Oc2ccc(cc2Cl)[C@H]1O [Oritavancin]
- screen hit against RVFV [1]: identified
- EC50 [1]: 4.49 µM
- CC50 [2]: 75.8 µM

Structure (SMILES): Cc1ccc2c(c1)c1c3n2CCNC3CCC1 (stereo not drawn) [Pirlindole]
- antiviral activity in repeat experiments [8]: confirmed antiviral activity
- EC50 ([8]; Enterovirus B): 8.92 µM
- CC50 ([5]; CC50 CTG): 28.5 µM
- CC50 ([5]; CC50 CTxG): > 30 µM
- SI (minimal selectivity index, CC50/EC50) [10]: 11
- EC50 [10, 15]: 2.71 µM

Structure (SMILES): CO[C@H]1C[C@@H]2CC[C@@H](C)[C@@](O)(O2)C(=O)C(=O)N2CCCC[C@H]2C(=O)O[C@H]([C@H](C)C[C@@H]2CC[C@@H](O)[C@H](OC)C2)CC(=O)[C@H](C)/C=C(\C)[C@@H](O)[C@@H](OC)C(=O)[C@H](C)C[C@H](C)/C=C/C=C/C=C/1C [Rapamycin]
- SI (minimal selectivity index, CC50/EC50) [11]: >1
- primary screen hit against HIV-1 [11]: anti-HIV-1 agents
- validation of anti-HIV-1 hit [11]: confirmed
- EC50 [11]: 18.9 µM
- CC50 [12]: > 30 µM

Structure (SMILES): CC(C)c1nc(CN(C)C(=O)N[C@H](C(=O)N[C@@H](Cc2ccccc2)C[C@H](O)[C@H](Cc2ccccc2)NC(=O)OCc2cncs2)C(C)C)cs1 [Ritonavir]
- screen hit against RVFV [1]: identified
- EC50 [1]: 26.8 µM

Structure (SMILES): C[C@H]1c2cccc(O)c2C(=O)C2=C(O)[C@]3(O)C(=O)C(C(N)=O)=C(O)[C@@H](N(C)C)[C@@H]3[C@@H](O)[C@@H]21 [doxycycline]
- screen hit against RVFV [1]: identified

Structure (SMILES): COc1cc2ncnc(Nc3ccc(F)c(Cl)c3)c2cc1OCCCN1CCOCC1 [gefitinib]
- screen hit against RVFV [1]: identified

Structure (SMILES): CC[C@@]1(O)C(=O)OCc2c1cc1n(c2=O)Cc2cc3c(CN(C)C)c(O)ccc3nc2-1 [topotecan]
- screen hit against RVFV [1]: identified
